We go through 10 molecules from ChEMBL document CHEMBL4028836, “Optimization of M4 positive allosteric modulators (PAMs): The discovery of VU0476406, a non-human primate in vivo tool compound for translational pharmacology” (Bioorg Med Chem Lett, 2017).

Series [1] has as its target T1, Muscarinic acetylcholine receptor M4 (Homo sapiens, UniProt P08173).
T1 sequence (P08173 whole entry): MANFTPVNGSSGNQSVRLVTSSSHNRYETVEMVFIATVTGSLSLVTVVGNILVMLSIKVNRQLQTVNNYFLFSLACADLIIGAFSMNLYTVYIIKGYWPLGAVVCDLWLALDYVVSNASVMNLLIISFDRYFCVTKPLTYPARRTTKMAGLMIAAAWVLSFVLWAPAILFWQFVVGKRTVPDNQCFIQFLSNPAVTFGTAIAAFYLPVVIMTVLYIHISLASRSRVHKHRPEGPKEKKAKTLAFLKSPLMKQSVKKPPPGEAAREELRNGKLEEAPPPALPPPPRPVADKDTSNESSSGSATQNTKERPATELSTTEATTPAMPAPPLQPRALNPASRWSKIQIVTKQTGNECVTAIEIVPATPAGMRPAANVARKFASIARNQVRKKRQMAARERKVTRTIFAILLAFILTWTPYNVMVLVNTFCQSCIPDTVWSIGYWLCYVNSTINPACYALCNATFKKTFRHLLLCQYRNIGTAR
The series is described as follows: Positive allosteric modulation of human M4 receptor expressed in CHO cells coexpressing Gqi5 assessed as increase in acetylcholine-induced calcium mobilization. The class given is functional, cell-based. The method, boiled down:
(§1)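 Calcium mobilization in CHO cells expressing hM4 with Gqi5. Compound added in presence of a fixed EC20 concentration of acetylcholine. Values are means of three independent experiments, each run in triplicate.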
On the technique in general: Calcium flux is commonly read through the fluorescence of an indicator in the cells.

Series [2] deals with T2, Muscarinic acetylcholine receptor M4 (Homo sapiens) (UniProt P08173).
T2 sequence (whole entry): T1 sequence (P08173 whole entry)
Nature of the series: Positive allosteric modulation of human M4 receptor expressed in CHO cells coexpressing Gqi5 assessed as increase in acetylcholine-induced calcium mobilization relative to acetylcholine. It counts as functional, cell-based. The method in brief: as §1

Series [3] concerns the target Muscarinic acetylcholine receptor M4 (Rattus norvegicus) (UniProt P08485). Nature of the series: Positive allosteric modulation of rat M4 receptor assessed as increase in acetylcholine-induced calcium mobilization relative to acetylcholine. It counts as functional. The method in brief: (§2)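 M4 PAM concentration-response curves measured by calcium mobilization at the stated species' receptor. Potency reported as EC50/pEC50 and efficacy as % of acetylcholine maximum.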

The species named for series [4] is Canis lupus familiaris. Nature of the series: Positive allosteric modulation of dog M4 receptor assessed as increase in acetylcholine-induced calcium mobilization relative to acetylcholine. The method in brief:
as §2

The species named for series [5] is Macaca fascicularis. The series is described as follows: Positive allosteric modulation of cynomolgus monkey M4 receptor assessed as increase in acetylcholine-induced calcium mobilization relative to acetylcholine. The method, boiled down: as §2
Series [6] concerns the target Muscarinic acetylcholine receptor M4 (Rattus norvegicus) (UniProt P08485). The series is described as follows: Displacement of [3H]NMS from rat M4 receptor. The method, boiled down:
(§3)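 Competition binding of ACh against [3H]-N-methylscopolamine at M4 of each species. Combined with ACh concentration-response fold-shift Ca2+ mobilization data to fit operational model parameters (KB, α, β). n=3–4, each in duplicate.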
A general note: Loss of bound radioactivity is the signal in a displacement assay; it reports binding, not function.

For series [7], the target named is T2, Muscarinic acetylcholine receptor M4 (Homo sapiens). Nature of the series: Displacement of [3H]NMS from human M4 receptor. The method in brief:
as §3

The species entered for series [8] is Macaca fascicularis. The series is described as follows: Displacement of [3H]NMS from cynomolgus monkey M4 receptor. The method in brief:
as §3

The species named for series [9] is Canis lupus familiaris. The series is described as follows: Activity at dog M2 receptor.
The species named for series [10] is Macaca fascicularis. Nature of the series: Activity at cynomolgus monkey M2 receptor.
Series [11] is filed under the species Rattus norvegicus. The series is described as follows: Activity at rat GABA-A receptor. The method in brief:
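Rat GABAA receptor, benzodiazepine site, radioligand binding in a broad secondary pharmacology panel. IC50 taken from binding. Functional follow-up was run at 10 μM.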

Series [12] in a line: Brain to plasma permeability coefficient, Kp of the compound in cynomolgus monkey at 145 MBq, iv measured at 2 hrs post dose by PET analysis. The class given is ADME, organism-based, Macaca fascicularis. The method in brief:
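PET study in one cynomolgus monkey given a single IV dose of [18F]-labelled compound (145 MBq), with roughly 2 hr of data acquisition after dosing. Whole and regional brain distribution of total and calculated unbound compound was determined.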

Series [13] is described as follows: Ratio of unbound brain to plasma concentration in cynomolgus monkey at 145 MBq, iv measured at 2 hrs post dose by PET analysis. It counts as ADME, organism-based, Macaca fascicularis. The note with it: read-out: K(p,uu,brain). The method, boiled down:
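Whole and regional brain distribution of total and calculated unbound drug in one cynomolgus monkey. PET after a single IV dose of [18F]-labelled compound (145 MBq), with about 2 h of data acquisition post-dose.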

A short description of series [14]: Ratio of unbound CSF to plasma concentration in cynomolgus monkey at 145 MBq, iv measured at 2 hrs post dose by PET analysis. The class given is ADME, organism-based, Macaca fascicularis.
The nature of series [15]: Oral bioavailability in rat at 10 mg/kg. The note with it: in vivo. The class given is ADME, organism-based. The method in brief:
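Rat oral bioavailability from a 10 mg/kg solution dose. Separately, the HCl salt was dosed as a suspension.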

Series [16] is described as follows: Elimination half life in dog at 3 mg/kg, iv or po. It counts as ADME, organism-based, Canis lupus familiaris. The note with it: in vivo, read-out: beta t1/2 (converted).
Series [17] in a line: Volume of distribution at steady state in dog at 3 mg/kg, iv or po. The note with it: in vivo, read-out: Vdss. It counts as ADME, organism-based, Canis lupus familiaris. The method, boiled down:
(§4)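 Dog IV and PO pharmacokinetics. Oral bioavailability from a 3 mg/kg suspension dose of the HCl salt.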

The nature of series [18]: Oral bioavailability in dog at 3 mg/kg. It counts as ADME, organism-based, Canis lupus familiaris. The note with it: in vivo. The method in brief: as §4
The test system of series [19] is Cynomolgus monkey. The series is described as follows: Elimination half life in cynomolgus monkey at 10 mg/kg, iv. The class given is ADME, organism-based, Macaca fascicularis. The note with it: in vivo.
The test system of series [20] is Cynomolgus monkey. Nature of the series: Volume of distribution at steady state in cynomolgus monkey at 10 mg/kg, iv. The class given is ADME, organism-based, Macaca fascicularis. The note with it: in vivo.
Series [21] can be described thus: Oral bioavailabilty in cynomolgus monkey at 10 mg/kg. The note with it: in vivo. The class given is ADME, organism-based, Macaca fascicularis. The method, boiled down: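 Cynomolgus monkey oral bioavailability from a 10 mg/kg solution dose of the HCl salt.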
The next series addresses T3, Cytochrome P450 1A2 (Homo sapiens, UniProt P05177).
T3 sequence (P05177 whole entry): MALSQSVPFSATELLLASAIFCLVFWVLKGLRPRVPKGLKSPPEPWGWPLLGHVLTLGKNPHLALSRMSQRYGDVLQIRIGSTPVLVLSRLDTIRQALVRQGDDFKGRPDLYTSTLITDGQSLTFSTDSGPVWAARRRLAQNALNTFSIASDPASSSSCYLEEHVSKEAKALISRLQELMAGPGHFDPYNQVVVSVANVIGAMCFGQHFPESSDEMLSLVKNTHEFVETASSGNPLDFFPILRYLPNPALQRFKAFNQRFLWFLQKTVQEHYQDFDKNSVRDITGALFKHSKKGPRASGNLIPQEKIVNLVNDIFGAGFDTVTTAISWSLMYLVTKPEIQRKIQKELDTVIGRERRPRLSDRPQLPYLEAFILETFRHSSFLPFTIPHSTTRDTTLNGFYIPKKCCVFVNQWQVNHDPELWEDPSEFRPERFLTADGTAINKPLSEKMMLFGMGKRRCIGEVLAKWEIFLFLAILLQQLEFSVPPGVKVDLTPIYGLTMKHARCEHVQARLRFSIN
Nature of the series: Inhibition of CYP1A2 (unknown origin). The class given is ADME.

The target in the next series is Cytochrome P450 2C9 (Homo sapiens, UniProt P11712). The series is described as follows: Inhibition of CYP2C9 (unknown origin). It counts as ADME.
Chain of Cytochrome P450 2C9 (P11712 whole entry): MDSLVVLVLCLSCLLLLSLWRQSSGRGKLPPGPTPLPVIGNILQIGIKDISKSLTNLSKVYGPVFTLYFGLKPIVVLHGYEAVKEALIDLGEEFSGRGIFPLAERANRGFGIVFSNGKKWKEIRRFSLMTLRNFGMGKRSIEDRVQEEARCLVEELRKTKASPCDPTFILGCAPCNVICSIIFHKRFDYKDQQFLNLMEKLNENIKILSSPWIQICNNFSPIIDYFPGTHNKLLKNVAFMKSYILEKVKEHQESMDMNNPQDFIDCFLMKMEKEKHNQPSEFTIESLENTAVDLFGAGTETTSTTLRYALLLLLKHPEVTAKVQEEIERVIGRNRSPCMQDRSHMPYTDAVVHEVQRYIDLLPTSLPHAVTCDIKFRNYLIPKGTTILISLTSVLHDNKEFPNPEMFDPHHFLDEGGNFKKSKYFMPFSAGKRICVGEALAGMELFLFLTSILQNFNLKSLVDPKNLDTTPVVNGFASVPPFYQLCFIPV
The target of a further series is Cytochrome P450 2D6 (Homo sapiens, UniProt P10635). Nature of the series: Inhibition of CYP2D6 (unknown origin). It counts as ADME.
Chain of Cytochrome P450 2D6 (P10635 whole entry): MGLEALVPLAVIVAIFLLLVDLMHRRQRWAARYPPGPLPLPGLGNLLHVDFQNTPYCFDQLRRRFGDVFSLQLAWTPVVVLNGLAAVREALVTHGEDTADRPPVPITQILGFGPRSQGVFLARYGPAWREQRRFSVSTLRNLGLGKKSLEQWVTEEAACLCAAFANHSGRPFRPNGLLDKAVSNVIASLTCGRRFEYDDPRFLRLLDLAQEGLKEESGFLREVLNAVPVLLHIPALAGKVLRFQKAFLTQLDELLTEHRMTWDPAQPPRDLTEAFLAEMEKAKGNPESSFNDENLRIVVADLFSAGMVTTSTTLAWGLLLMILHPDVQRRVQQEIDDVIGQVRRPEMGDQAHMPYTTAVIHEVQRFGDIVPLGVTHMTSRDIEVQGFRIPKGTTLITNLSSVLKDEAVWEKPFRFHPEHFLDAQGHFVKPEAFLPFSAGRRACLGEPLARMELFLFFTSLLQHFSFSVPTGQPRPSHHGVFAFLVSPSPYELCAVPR
The next series concerns the target Cytochrome P450 3A4 (Homo sapiens, UniProt P08684). The series is described as follows: Inhibition of CYP3A4 (unknown origin). The class given is ADME.
The subject of series [22] is Rattus norvegicus. The series is described as follows: Elimination half-life in Sprague-Dawley rat at 0.1 to 1 mg/kg, iv. It counts as ADME, organism-based. The note with it: in vivo.
Series [23] concerns Rattus norvegicus. Nature of the series: Volume of distribution at steady state […] in Sprague-Dawley rat at 0.1 to 1 mg/kg, iv. It counts as ADME, organism-based. The note with it: in vivo. The method, boiled down: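 IV pharmacokinetics in Sprague-Dawley rats at 0.1–1.0 mg/kg. CLp, elimination t½ and Vss derived.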
The nature of series [24]: Brain to plasma permeability coefficient, Kp of the compound in Sprague-Dawley rat at 0.1 to 0.2 mg/kg, iv measured at 0.25 hrs post dose. It counts as ADME, organism-based. The method in brief: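 Sprague-Dawley rats were dosed IV at 0.1–0.2 mg/kg, with brain and plasma sampled at 0.25 hr. Brain:plasma Kp was calculated, with Kp,uu where unbound fractions were available.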

Series [25] can be described thus: Unbound plasma concentration in human. The class given is ADME, cell-free.
Series [26] is described as follows: Unbound plasma concentration in rat. The class given is ADME, cell-free.

Activity calls are given as the source filed them. The rule behind the calls is not given here.

Chain of Muscarinic acetylcholine receptor M4 (Rattus norvegicus) (P08485 whole entry): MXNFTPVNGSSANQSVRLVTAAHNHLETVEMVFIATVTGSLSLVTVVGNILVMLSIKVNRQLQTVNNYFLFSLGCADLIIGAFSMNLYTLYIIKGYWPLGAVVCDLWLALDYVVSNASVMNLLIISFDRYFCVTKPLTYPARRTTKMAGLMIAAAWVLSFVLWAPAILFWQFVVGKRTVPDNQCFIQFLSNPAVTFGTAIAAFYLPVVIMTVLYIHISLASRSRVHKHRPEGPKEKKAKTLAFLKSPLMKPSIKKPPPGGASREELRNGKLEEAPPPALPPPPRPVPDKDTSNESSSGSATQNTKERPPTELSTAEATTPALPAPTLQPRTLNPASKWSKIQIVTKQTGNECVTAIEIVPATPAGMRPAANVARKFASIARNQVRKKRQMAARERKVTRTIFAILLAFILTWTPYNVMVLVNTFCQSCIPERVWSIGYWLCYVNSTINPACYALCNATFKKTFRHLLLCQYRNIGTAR
Chain of Cytochrome P450 3A4 (P08684 whole entry): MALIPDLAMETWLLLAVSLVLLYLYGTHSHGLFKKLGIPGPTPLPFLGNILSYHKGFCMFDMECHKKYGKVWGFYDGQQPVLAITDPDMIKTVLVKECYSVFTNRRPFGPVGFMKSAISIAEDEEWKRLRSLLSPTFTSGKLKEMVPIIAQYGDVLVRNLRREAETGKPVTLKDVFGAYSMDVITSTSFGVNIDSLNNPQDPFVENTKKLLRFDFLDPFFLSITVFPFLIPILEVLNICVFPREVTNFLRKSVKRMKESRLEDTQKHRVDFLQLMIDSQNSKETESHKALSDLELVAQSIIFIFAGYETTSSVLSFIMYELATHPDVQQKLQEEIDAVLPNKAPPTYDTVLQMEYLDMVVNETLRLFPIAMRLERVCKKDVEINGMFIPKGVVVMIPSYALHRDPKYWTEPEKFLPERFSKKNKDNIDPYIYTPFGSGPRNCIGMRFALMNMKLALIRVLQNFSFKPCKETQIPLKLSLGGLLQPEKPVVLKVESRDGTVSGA

For the molecule `Cc1nnc2sc(C(=O)NCc3cccc(Br)c3)c(N)c2c1C`, the EC50 in [1] (read-out: EC50) is 185 nM; in [1] (read-out: pEC50 (converted)), 170 nM. In addition, the %max in series [2] came out at 84%.
On to `COc1ncc(-c2ccc(CNC(=O)c3sc4nnc(C)c(C)c4c3N)cc2)cn1`, for which the EC50 in series [1] (read-out: EC50) came out at 84 nM. In addition, in series [2], the %max amounted to 91%.
On to `Cc1nnc2sc(C(=O)NCc3ccc(-c4cccnc4F)cc3)c(N)c2c1C`, for which the %max in [2] stood at 74%; in series [3], 72%; in the series listed under Canis lupus familiaris [4], 49%; in the series listed under Macaca fascicularis [5], 64%. Besides, the Kb worked out at 370 nM in series [6], 2800 nM in series [7] and 2100 nM in the series listed under Macaca fascicularis [8]. Also, the outcome in the series filed under Canis lupus familiaris [9], in the series filed under Macaca fascicularis [10] and in the series filed under Rattus norvegicus [11] was inactive.
The Kp is the ratio of the level in a tissue or fluid to that in plasma or blood. On to `Cc1nnc2sc(C(=O)NCc3ccc(-c4cccnc4[18F])cc3)c(N)c2c1C`, for which, in series [12], the Kp amounted to 0.75. The Kp uu at 2 h was 1.1 in series [13] and 1 in [14].
As for `Cc1nnc2sc(C(=O)NCc3cccc(-c4ccccc4)c3)c(N)c2c1C`, the EC50 in series [1] (read-out: EC50) was 1650 nM. Also, the %max in series [2] was determined as 41%.
By bioavailability is commonly meant the share of a dose that reaches the circulation, judged against a reference dose that is usually intravenous. One may read the Vdss as the apparent volume that relates the amount in the body to the concentration in plasma or blood. As to `Cc1nnc2sc(C(=O)NCc3ccc(-c4cccnc4F)cc3)c(N)c2c1C.Cl`, the bioavailability in series [15] turned out to be 54%; in [18], 47%; in series [21], 4.7%. Moreover, the half-life in series [16] is 1 h. Further, the Vd in series [17] was determined as 0.7 L/kg. Moreover, the “beta t1/2” value in the series on Cynomolgus monkey [19] amounted to 1.3 h. This molecule also registered a Vdss in the series on Cynomolgus monkey [20] of 0.87 L/kg.
`Cc1nnc2sc(C(=O)NCc3ccc(-c4cccnc4)cc3)c(N)c2c1C`: the EC50 in series [1] (read-out: EC50) turned out to be 103 nM. Besides, the %max in [2] turned out to be 63%.
The IC50 is the concentration needed to halve the response being measured. Broadly, the fraction unbound is the share of the substance not bound to proteins or other matrix. `Cc1nnc2sc(C(=O)NCc3ccc(-c4ccc(F)nc4)cc3)c(N)c2c1C`: the EC50 in series [1] (read-out: EC50) stood at 64 nM. Besides, in series [2], the %max was determined as 79%. Besides, the IC50 is 790 nM against Cytochrome P450 1A2, 26000 nM on Cytochrome P450 2C9, greater than 30000 nM against Cytochrome P450 2D6 and 25000 nM against Cytochrome P450 3A4. Further, in the series on Rattus norvegicus [22], the “beta t1/2” value came to 0.48 h. In the series on Rattus norvegicus [23], this molecule yielded a Vdss of 0.6 L/kg. Besides, the Kp in [24] was determined as 0.13. In addition, the fraction unbound in [25] turned out to be 0.023; in series [26] it was 0.004.
As to `Cc1nnc2sc(C(=O)NCc3ccc(-c4cnccn4)cc3)c(N)c2c1C`, the EC50 in series [1] (read-out: EC50) came out at 159 nM. The %max in [2] came out at 63%.
Take `Cc1nnc2sc(C(=O)NCc3ccc(-c4ccncc4F)cc3)c(N)c2c1C`: the EC50 in series [1] (read-out: EC50) is 1720 nM; in [1] (read-out: pEC50 (converted)), 1550 nM. Further, the %max in series [2] came out at 86%.
